Measurements gathered from unrelated publications.
Lines come from different studies, so protocols differ. pEC50: −log10 of the molar value. Values after ≈ are worked out from the molar mass of the structure shown.

Compound	organism	assay	system	setting	quantity	value
CCOC(=O)/C=C1/SC(N/N=C/c2c(-c3ccc(F)cc3)nc3ncccn23)=NC1=O	Escherichia coli	microbial growth, well diffusion	ATCC25922	100 µg/mL	inhibition zone	10 mm
O=c1cc(Nc2ccccc2)c2ccccc2o1	Escherichia coli	microbial growth, broth dilution			MIC90	9 µg/mL (≈ 37.9 µM)
CC(=O)c1sc(N/N=C/c2c(-c3ccccc3)nc3ncccn23)nc1C	Escherichia coli	microbial growth, well diffusion	ATCC25922	100 µg/mL	inhibition zone	14 mm
CCCS(=O)(=O)Oc1ccc(C=NNC(=O)CSc2nc3ccc(Cl)cc3c(=O)n2-c2ccccc2)cc1	Staphylococcus aureus	microbial growth, well diffusion	MRSA	20 µg/mL	inhibition zone	2 mm
O=C1C(=O)c2cccnc2-c2ncccc21	Angiostrongylus cantonensis	parasite motility		24 h, larva	pEC50	4.59
CN[C@H](CC(C)C)C(=O)N[C@H]1C(=O)N[C@@H](CC(N)=O)C(=O)N[C@H]2C(=O)N[C@H]3C(=O)N[C@H](C(=O)N[C@H](C(=O)O)c4cc(O)cc(O)c4-c4cc3ccc4O)[C@H](O)c3ccc(c(Cl)c3)Oc3cc2cc(c3O[C@@H]2O[C@H](CO)[C@@H](O)[C@H](O)[C@H]2O[C@H]2C[C@](C)(N)[C@H](O)[C@H](C)O2)Oc2ccc(cc2Cl)[C@H]1O	Micrococcus luteus	microbial growth, broth dilution	DSM1790		MIC	0.17 µM
CCCSc1ccc2nc(NC(=O)OC)[nH]c2c1	Angiostrongylus cantonensis	parasite motility		24 h, larva	pEC50	4.97
CN[C@H](CC(C)C)C(=O)N[C@H]1C(=O)N[C@@H](CC(N)=O)C(=O)N[C@H]2C(=O)N[C@H]3C(=O)N[C@H](C(=O)N[C@H](C(=O)O)c4cc(O)cc(O)c4-c4cc3ccc4O)[C@H](O)c3ccc(c(Cl)c3)Oc3cc2cc(c3O[C@@H]2O[C@H](CO)[C@@H](O)[C@H](O)[C@H]2O[C@H]2C[C@](C)(N)[C@H](O)[C@H](C)O2)Oc2ccc(cc2Cl)[C@H]1O	Micrococcus luteus	microbial growth, broth dilution	ATCC4698		MIC	0.34 µM
CNC(C)C1CCC(N)C(OC2C(N)CC(N)C(OC3OCC(C)(O)C(NC)C3O)C2O)O1 (stereo not drawn)	Escherichia coli	microbial killing, broth dilution	ATCC25922	24 h	MBC	4000 µM (≈ 1910 µg/mL)
OC(Cn1cncn1)(Cn1cncn1)c1ccc(F)cc1F	Alternaria solani	microbial growth, broth dilution			MIC	16 µg/mL
CCS(=O)(=O)Oc1cc(C=NNC(=O)CSc2nc3c(C)cccc3c(=O)n2-c2ccccc2)ccc1OC	Staphylococcus aureus	microbial growth, well diffusion	MRSA	20 µg/mL	inhibition zone	3 mm
CC1(C)S[C@@H]2[C@H](NC(=O)[C@H](N)c3ccccc3)C(=O)N2[C@H]1C(=O)O	Micrococcus luteus	microbial growth, broth dilution	ATCC4698	43 h	MIC	0.5 µg/mL
